From ChEMBL document CHEMBL2040734, “Benzothiazoles: search for anticancer agents” (2012)

Experiments:
Format in all cases: functional
[1] = test system: HCT-116; test: Cytotoxicity against human HCT116 cells assessed as cell growth at 0.01 uM after 48 hrs by sulforhodamine B assay; conditions: HCT-116, 48 h, read-out: Activity
How it was run: (§1)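 Five-dose NCI panel run at 0.01, 0.1, 1, 10 and 100 µM. Cells were in RPMI 1640 with 5% FBS and 2 mM L-glutamine, seeded at 5000–40,000 cells/well and pre-incubated 24 h. Drug was diluted from a DMSO stock into medium with 50 µg/ml gentamicin. Exposure was 48 h at 37 °C, 5% CO2. Cells were fixed with cold TCA and stained with 0.4% SRB, read at 515 nm. Percent growth came from time-zero, control and test absorbances.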

[2] = test system: MOLT-4; test: Cytotoxicity against human MOLT4 cells assessed as cell growth at 10 uM after 48 hrs by sulforhodamine B assay; conditions: MOLT-4, 48 h, read-out: Activity
[3] = test system: DU-145; test: Cytotoxicity against human DU145 cells assessed as cell growth at 0.01 uM after 48 hrs by sulforhodamine B assay; conditions: DU-145, 48 h, read-out: Activity
How it was run: (§2)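 NCI-60 five-dose screen. Cells were grown in RPMI 1640 with 5% FBS and 2 mM L-glutamine and preincubated 24 h. Compound (DMSO stock) was tested at 0.01, 0.1, 1, 10 and 100 µM for 48 h at 37 °C. Cells were fixed in situ with cold TCA (final 10%) and stained with 0.4% SRB. A515 was read, and percent growth was calculated against time-zero and control plates.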

[4] = test system: SK-MEL-5; test: Cytotoxicity against human SK-MEL-5 cells assessed as cell growth at 0.01 uM after 48 hrs by sulforhodamine B assay; conditions: SK-MEL-5, 48 h, read-out: Activity
[5] = test system: MCF7; test: Cytotoxicity against human MCF7 cells assessed as cell growth at 100 uM after 48 hrs by sulforhodamine B assay; conditions: MCF7, 48 h, read-out: Activity
[6] = test system: SNB-19; test: Growth inhibition of human SNB19 cells after 48 hrs by sulforhodamine B assay; conditions: SNB-19, 48 h
How it was run: (§3)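 Adherent NCI-60 lines were grown in RPMI 1640 with 5% FBS and 2 mM L-glutamine, plated at 5000–40,000 cells/well and preincubated 24 h. They were then exposed to five concentrations (0.01–100 µM, from a DMSO stock) for 48 h at 37 °C, 5% CO2. Cells were fixed with cold TCA (10% final, 60 min, 4 °C) and stained with 0.4% SRB. Dye was solubilized in 10 mM Tris base and A515 read. GI50 was derived from time-zero, control and treated absorbances.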

[7] = test system: HOP-62; test: Cytotoxicity against human HOP62 cells assessed as cell growth at 100 uM after 48 hrs by sulforhodamine B assay; conditions: HOP-62, 48 h, read-out: Activity; how it was run: as §1
[8] = test system: ACHN; test: Cytotoxicity against human ACHN cells assessed as cell growth at 0.1 uM after 48 hrs by sulforhodamine B assay; conditions: read-out: Activity; how it was run: as §2
[9] = test system: M14; test: Cytotoxicity against human M14 cells assessed as cell growth at 1 uM after 48 hrs by sulforhodamine B assay; conditions: M14, 48 h, read-out: Activity
[10] = test system: SK-MEL-2; test: Cytotoxicity against human SK-MEL-2 cells assessed as cell growth at 0.01 uM after 48 hrs by sulforhodamine B assay; conditions: SK-MEL-2, 48 h, read-out: Activity
[11] = test system: SNB-75; test: Growth inhibition of human SNB75 cells after 48 hrs by sulforhodamine B assay; conditions: SNB-75, 48 h; how it was run: as §3
[12] = test system: MDA-MB-231; test: Cytotoxicity against human MDA-MB-231 cells assessed as cell growth at 0.1 uM after 48 hrs by sulforhodamine B assay; conditions: MDA-MB-231, 48 h, read-out: Activity
[13] = test system: SK-OV-3; test: Cytotoxicity against human SKOV3 cells assessed as cell growth at 1 uM after 48 hrs by sulforhodamine B assay; conditions: SK-OV-3, 48 h, read-out: Activity
[14] = test system: MDA-MB-435; test: Cytotoxicity against human MDA-MB-435 cells assessed as cell growth at 10 uM after 48 hrs by sulforhodamine B assay; conditions: MDA-MB-435, 48 h, read-out: Activity
[15] = test system: SF-268; test: Cytotoxicity against human SF268 cells assessed as cell growth at 100 uM after 48 hrs by sulforhodamine B assay; conditions: SF-268, 48 h, read-out: Activity
[16] = test system: HCC 2998; test: Cytotoxicity against human HCC2998 cells assessed as cell growth at 10 uM after 48 hrs by sulforhodamine B assay; conditions: HCC 2998, 48 h, read-out: Activity; how it was run: as §1
[17] = test system: A549; test: Cytotoxicity against human A549 cells assessed as cell growth at 0.1 uM after 48 hrs by sulforhodamine B assay; conditions: A549, 48 h, read-out: Activity; how it was run: as §2
[18] = test system: U-251; test: Cytotoxicity against human U251 cells assessed as cell growth at 10 '-5 M after 48 hrs by sulforhodamine B assay; conditions: U-251, 48 h, read-out: Activity
[19] = test system: LOX IMVI; test: Cytotoxicity against human LOXIMVI cells assessed as cell growth at 0.01 uM after 48 hrs by sulforhodamine B assay; conditions: read-out: Activity
[20] = test system: NCI-H226; test: Cytotoxicity against human NCI-H226 cells assessed as cell growth at 1 uM after 48 hrs by sulforhodamine B assay; conditions: NCI-H226, 48 h, read-out: Activity
[21] = test system: NCI-H226; test: Cytotoxicity against human NCI-H226 cells assessed as cell growth at 100 uM after 48 hrs by sulforhodamine B assay; conditions: NCI-H226, 48 h, read-out: Activity
[22] = test system: NCI-H226; test: Cytotoxicity against human NCI-H226 cells assessed as cell growth at 0.1 uM after 48 hrs by sulforhodamine B assay; conditions: NCI-H226, 48 h, read-out: Activity
[23] = test system: HOP-92; test: Growth inhibition of human HOP92 cells after 48 hrs by sulforhodamine B assay; conditions: HOP-92, 48 h; how it was run: as §3
[24] = test system: NCI-H226; test: Cytotoxicity against human NCI-H226 cells assessed as cell growth at 10 uM after 48 hrs by sulforhodamine B assay; conditions: NCI-H226, 48 h, read-out: Activity

Row | Compound | growth at 0.01 µM [1] | growth at 10 µM [2] | growth at 0.01 µM [3] | growth at 0.01 µM [4] | growth at 100 µM [5] | GI50 [6] | LC50 (concentration causing 50% net cell kill) [6] | TGI [6] | growth at 100 µM [7] | growth at 0.1 µM [8] | growth at 1 µM [9] | growth at 0.01 µM [10] | GI50 [11] | LC50 [11] | growth at 0.1 µM [12] | growth at 1 µM [13] | growth at 10 µM [14] | growth at 100 µM [15] | growth at 10 µM [16] | growth at 0.1 µM [17] | also measured
1 | Cc1ccc2nc(Nc3c(C)cccc3C)sc2c1 | 102% | 56% | 104% | 95% | 46% | 5830 nM | > 100000 nM | > 100000 nM | 10% | 105% | 58% | 94% | 1260 nM | > 100000 nM | 84% | 91% | -26% | 34% | 53% | 108% | TGI [11]: > 100000 nM; growth at 10 µM [18]: 34%; growth at 0.01 µM [19]: 94%
2 | Clc1cccc(Cl)c1Nc1nc2cccc(Cl)c2s1 | 104% | -38% | 106% | 94% | -55% | 1340 nM | 6740 nM | 3000 nM | -75% | 98% | 73% | 98% | 791 nM | > 100000 nM | 81% | 86% | -77% | -56% | -88% | 99% | growth at 1 µM [20]: -9%; growth at 100 µM [21]: -72%; growth at 0.1 µM [22]: 45%; GI50 [23]: 71.8 nM; TGI [23]: 690 nM; CC50 ([23]; read-out: LC50 (the source's name)): 3610 nM; growth at 10 µM [24]: -83%; growth at 0.01 µM [19]: 94%
